Assay results taken from ChEMBL document CHEMBL3407440, “Monocarbonyl analogs of curcumin inhibit growth of antibiotic sensitive and resistant strains of Mycobacterium tuberculosis” (Eur J Med Chem, 2015).
Activity calls are given as the source filed them. The rule behind the calls is not given here.

Legend:
Mycobacterium marinum [1] = assay: Antituberculosis activity against Mycobacterium marinum assessed as diameter of zone of inhibition at 100 mM incubated for 7 days by disk diffusion assay; type: functional; details: 168 h, read-out: DIZ
In short: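 Mm 1218R grown in 7H9-ADC (0.025% Tween 80) to OD600 0.35, diluted to OD600 0.04, spread on 7H10-OADC agar and air-dried 10 min. A 6 mm disk received 10 µl of 100 mM analog (in DMSO or water). Plates were incubated 7 days at 30 °C in 5% CO2 (legend: 32 °C), three plates per analog. The bacteria-free zone around the disk was measured.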

[2] = Tmax in Swiss Webster male mouse at 12.5 mg/kg, ip; type: ADME, organism-based; set-up: dose 12.5 mg/kg, route intraperitoneal; details: in vivo
[3] = Cmax in Swiss Webster male mouse at 12.5 mg/kg, ip; type: ADME, organism-based; set-up: dose 12.5 mg/kg, route intraperitoneal; details: in vivo
[4] = Half life in Swiss Webster male mouse at 12.5 mg/kg, ip; type: ADME, organism-based; set-up: dose 12.5 mg/kg, route intraperitoneal; details: in vivo
Mycobacterium marinum [5] = assay: Antituberculosis activity against Mycobacterium marinum assessed as growth inhibition after 72 hrs by liquid culture assay; type: functional, organism-based
In short: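 Mm 1218R grown in 7H9-ADC (0.025% Tween 80) to OD600 0.35, then diluted to OD600 0.04. Cultured 72 h with analog in DMSO at 0.780–100 µM (twofold steps), in duplicate, alongside no-drug and 1% DMSO vehicle controls. Mean ± SEM of three experiments.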

[6] = system: Mycobacterium tuberculosis; assay: Antituberculosis activity against Mycobacterium tuberculosis Beijing F2 assessed as growth inhibition after 72 hrs by liquid culture assay; type: functional, organism-based; details: Beijing F2, 72 h
[7] = system: Mycobacterium tuberculosis; assay: Antituberculosis activity against Mycobacterium tuberculosis H37Rv assessed as growth inhibition after 72 hrs by liquid culture assay; type: functional, organism-based
[8] = Tmax in CD2F1 male mouse at 10 mg/kg, ip; type: ADME, organism-based; set-up: dose 10 mg/kg, route intraperitoneal; details: in vivo
[9] = Tmax in CD2F1 male mouse at 10 mg/kg, po; type: ADME, organism-based; set-up: dose 10 mg/kg, route oral; details: in vivo
[10] = Cmax in CD2F1 male mouse at 10 mg/kg, ip; type: ADME, organism-based; set-up: dose 10 mg/kg, route intraperitoneal; details: in vivo
[11] = Cmax in CD2F1 male mouse at 10 mg/kg, po; type: ADME, organism-based; set-up: dose 10 mg/kg, route oral; details: in vivo
[12] = Half life in CD2F1 male mouse at 10 mg/kg, ip; type: ADME, organism-based; set-up: dose 10 mg/kg, route intraperitoneal; details: in vivo
[13] = Half life in CD2F1 male mouse at 10 mg/kg, po; type: ADME, organism-based; set-up: dose 10 mg/kg, route oral; details: in vivo
Mycobacterium marinum [14] = assay: Antituberculosis activity against rifampicin-resistant Mycobacterium marinum assessed as growth inhibition after 72 hrs by liquid culture assay; type: functional, organism-based
In short: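 Rifampicin-resistant Mm 1218R^rifR cultured in 7H9-ADC broth with DMSO, rifampicin or analog at varied concentrations for 72 h. Growth read as OD600 and normalized to untreated culture; IC50 derived. Mean ± SEM of three experiments.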

[15] = system: Mycobacterium tuberculosis; assay: Antituberculosis activity against Mycobacterium tuberculosis H37Rv assessed as zone of inhibition at 100 mM incubated for 28 days by disk diffusion assay; type: functional, organism-based; details: 672 h
In short: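 Disk diffusion on Mtb H37Rv plates: disk loaded with 100 mM analog, plates incubated 28 days at 37 °C, then zone of inhibition measured.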

[16] = Tmax in CD1 male mouse at 50 mg/kg, po; type: ADME, organism-based; set-up: dose 50 mg/kg, route oral; details: in vivo
[17] = Cmax in CD1 male mouse at 50 mg/kg, po; type: ADME, organism-based; set-up: dose 50 mg/kg, route oral; details: in vivo
[18] = Half life in CD1 male mouse at 50 mg/kg, po; type: ADME, organism-based; set-up: dose 50 mg/kg, route oral; details: in vivo
Mycobacterium marinum [19] = assay: Potentiation of antituberculosis activity against Mycobacterium marinum assessed as UBS-109-induced growth inhibition at 0.3 uM after 72 hrs by liquid culture assay; type: functional, organism-based
In short: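 Mm cultured in 7H9-ADC broth with rifampicin (0.250–4 µg/mL) alone or combined with analog (6.250–100 µM), in duplicate, with no-drug and 1% DMSO controls. OD600 read after 72 h and normalized to vehicle. Combinations compared with each agent alone by nonparametric ANOVA. Mean ± SEM of three experiments.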

Compound: O=C1C(Cc2ccccn2)CNCC1Cc1ccccn1 (stereo unspecified)
- zone of inhibition at 100000 µM (Mycobacterium marinum [1]): 0 mm

Compound: CN1C/C(=C\c2ccccc2F)C(=O)/C(=C/c2ccccc2F)C1
- zone of inhibition at 100000 µM (Mycobacterium marinum [1]): 1.4 mm

Compound: O=C1/C(=C/c2ccccn2)CNC/C1=C\c1ccccn1
- zone of inhibition at 100000 µM (Mycobacterium marinum [1]): 4.7 mm
- Tmax [2]: 15 min
- Cmax [3]: 1070 ng/mL
- half-life [4]: 132 min

Compound: O=C1/C(=C/c2ccccc2F)CNC/C1=C\c1ccccc1F
- zone of inhibition at 100000 µM (Mycobacterium marinum [1]): 2.6 mm
- IC50 (Mycobacterium marinum [5]): 25 µM
- IC50 [6]: 50 µM
- IC50 [7]: 20 µM
- Tmax [8]: 3 min
- Tmax [9]: 3 min
- Cmax [10]: 259 ng/mL
- Cmax [11]: 275 ng/mL
- half-life [12]: 219 min
- half-life [13]: 177 min

Compound: O=C1/C(=C/c2ccccn2)CNC[C@H]1Cc1ccccn1
- zone of inhibition at 100000 µM (Mycobacterium marinum [1]): 4.6 mm
- IC50 (Mycobacterium marinum [5]): 50 µM

Compound: O=C1/C(=C/c2ccccn2)CSC/C1=C\c1ccccn1
- zone of inhibition at 100000 µM (Mycobacterium marinum [1]): 2.7 mm

Compound: CN1C/C(=C\c2ccccn2)C(=O)/C(=C/c2ccccn2)C1
- zone of inhibition at 100000 µM (Mycobacterium marinum [1]): 5.7 mm
- IC50 (Mycobacterium marinum [5]): 10 µM
- IC50 (Mycobacterium marinum [14]): 4 µM
- IC50 [15]: 4 µM
- IC50 [6]: 20 µM
- IC50 [7]: 10 µM
- Tmax [16]: 30 min
- Cmax [17]: 131 ng/mL
- half-life [18]: 222 min

Compound: CO[C@H]1/C=C/O[C@@]2(C)Oc3c(C)c(O)c4c(O)c(c(/C=N/N5CCN(C)CC5)c(O)c4c3C2=O)NC(=O)/C(C)=C\C=C\[C@H](C)[C@H](O)[C@@H](C)[C@@H](O)[C@@H](C)[C@H](OC(C)=O)[C@@H]1C
- Activity (Mycobacterium marinum [19]): inactive

Compound: COc1cc(/C=C/C(=O)CC(=O)/C=C/c2ccc(O)c(OC)c2)ccc1O [CURCUMIN]
- zone of inhibition at 100000 µM (Mycobacterium marinum [1]): 1.1 mm

Compound: COC(=O)CCC(=O)N1C/C(=C\c2ccccc2F)C(=O)/C(=C/c2ccccc2F)C1
- zone of inhibition at 100000 µM (Mycobacterium marinum [1]): 1.8 mm
